Calls of active or inactive are those of the source.
Legend:
[1] = Cytotoxicity against mouse McCoy cells after 48 hrs at =<60 uM by MTT assay; assay type: cell-based
Procedure, shortened: (§1)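 Cytotoxicity was tested by running the MCC procedure without inoculum: compound diluted in half with SPG, then diluted 1:40 onto McCoy monolayers and incubated 48 h at 37°C. Read-out by Alamar Blue, MTT and LDH kits. SPG served as negative control and Triton X-100 as positive control. Nontoxic was defined as <10% toxicity in all methods.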

[2] = system: Chlamydia trachomatis; test: Antibacterial activity against Chlamydia trachomatis serovar L2 at 50 uM after 120 mins relative to control; assay type: functional; settings: serovar L2, 2 h
Procedure, shortened: (§2)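 Serovar L2 EBs (5 × 10⁶ IFU/ml in SPG, pH 7.5) mixed 1:1 with ten 2-fold SPG dilutions (final 50 μM top peptide, 25 mM lipid), exposed 5 or 120 min, diluted 1:40, plated on McCoy cells; fixed with methanol after 36–48 h, anti-LPS/FITC stained. Triplicate wells, three fields each, three independent days; percent inhibition versus no-drug control ± SD.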

[3] = system: Chlamydia trachomatis; test: Antibacterial activity against Chlamydia trachomatis serovar D at 60.0 - 3.75 uM after 120 mins by MCC assay in presence of simulated vaginal fluid relative to control; assay type: functional, organism-based
Procedure, shortened: (§3)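 C. trachomatis serovar EBs (5 × 10⁶ IFU/ml) diluted in 100% VFS (zinc-free for SFS), 100% SFS or 10% HSA, mixed 1:1 with five 4-fold SPG dilutions (final 60 μM/30 mM top; 50% VFS, 50% SFS, 5% HSA). After 5 or 120 min, diluted 1:40, inoculated onto McCoy monolayers. Inclusions stained with anti-LPS/FITC after 36–48 h. Inhibition versus no-drug control in the same fluid; MCC is complete inhibition.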

[4] = system: Chlamydia trachomatis; test: Antibacterial activity against Chlamydia trachomatis serovar L2 at 60.0 -3.75 uM after 5 mins by MCC assay in presence of simulated seminal fluid relative to control; assay type: functional, organism-based
Procedure, shortened: (§4)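 McCoy monolayers seeded 5 × 10⁴ cells/well the day before. Five 4-fold dilutions in SPG (from 120 μM, 60 μM final) mixed 1:1 with EBs (5 × 10⁶ IFU/ml) in VFS, SFS or HSA, giving final 50% VFS, 50% SFS or 5% HSA. After exposure, mix diluted 1:40 in SPG, then inoculated. Inhibition is relative to a no-drug control in the same fluid and exposure time.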

[5] = system: Chlamydia trachomatis; test: Antibacterial activity against Chlamydia trachomatis serovar E at 60.0 - 3.75 uM after 5 mins by MCC assay in presence of simulated vaginal fluid relative to control; assay type: functional, organism-based; procedure, shortened: as §3
[6] = system: Chlamydia trachomatis; test: Antibacterial activity against Chlamydia trachomatis serovar D at 60.0 - 3.75 uM after 120 mins by MCC assay in presence of simulated seminal fluid relative to control; assay type: functional, organism-based; procedure, shortened: as §3
[7] = system: Chlamydia trachomatis; test: Antibacterial activity against Chlamydia trachomatis serovar E at 60.0 - 3.75 uM after 120 mins by MCC assay in presence of simulated seminal fluid relative to control; assay type: functional, organism-based; procedure, shortened: as §3
[8] = system: Chlamydia trachomatis; test: Antibacterial activity against Chlamydia trachomatis serovar D at 60.0 - 3.75 uM after 120 mins by MCC assay in presence of human serum albumin relative to control; assay type: functional, organism-based; procedure, shortened: as §3
[9] = system: Chlamydia trachomatis; test: Antibacterial activity against Chlamydia trachomatis serovar D at 60.0 - 3.75 uM after 5 mins by MCC assay in presence of simulated vaginal fluid relative to control; assay type: functional, organism-based; procedure, shortened: as §3
[10] = system: Chlamydia trachomatis; test: Antibacterial activity against Chlamydia trachomatis serovar L2 at => 3.13 uM after 5 mins relative to control; assay type: functional
[11] = system: Chlamydia trachomatis; test: Antibacterial activity against Chlamydia trachomatis serovar D at 60.0 - 3.75 uM after 5 mins by MCC assay in presence of human serum albumin relative to control; assay type: functional, organism-based; procedure, shortened: as §3
[12] = system: Chlamydia trachomatis; test: Antibacterial activity against Chlamydia trachomatis serovar L2 at 3.75 uM at pH 7 after 120 mins by MCC assay in presence of sucrose-phosphate-glutamate buffer relative to control; assay type: functional, organism-based
Procedure, shortened: (§5)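 Compounds and EBs were each diluted in SPG at pH 4, 5.5, 7 or 8 and mixed 1:1, so exposure pH was constant. Five 4-fold dilutions were used (top 60 μM peptide, 30 mM lipid). After 5 or 120 min, the mix was diluted 1:40 in pH 7.5 SPG and plated on McCoy cells. Inclusion counts were compared with a no-drug control at the same pH and time.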

[13] = system: Chlamydia trachomatis; test: Antibacterial activity against Chlamydia trachomatis serovar E at 60.0 -3.75 uM after 5 mins by MCC assay in presence of human serum albumin relative to control; assay type: functional, organism-based; procedure, shortened: as §3
[14] = system: Chlamydia trachomatis; test: Antibacterial activity against Chlamydia trachomatis serovar D at 15 uM at pH 4 after 120 mins by MCC assay in presence of sucrose- phosphate-glutamate buffer; assay type: functional, organism-based; procedure, shortened: as §5
[15] = system: Chlamydia trachomatis; test: Antibacterial activity against Chlamydia trachomatis serovar L2 at 3.75 uM at pH 4 after 120 mins by MCC assay in presence of sucrose-phosphate-glutamate buffer relative to control; assay type: functional, organism-based; procedure, shortened: as §5
[16] = system: Chlamydia trachomatis; test: Antibacterial activity against Chlamydia trachomatis serovar L2 at 60.0 - 3.75 uM after 5 mins by MCC assay in presence of simulated vaginal fluid relative to control; assay type: functional, organism-based; procedure, shortened: as §4
[17] = system: Chlamydia trachomatis; test: Antibacterial activity against Chlamydia trachomatis serovar L2 at 60.0 -3.75 uM after 120 mins by MCC assay in presence of simulated seminal fluid relative to control; assay type: functional, organism-based; procedure, shortened: as §4
[18] = Cytotoxicity against mouse McCoy cells after 48 hrs at =<60 uM by almar blue assay; assay type: cell-based; procedure, shortened: as §1
[19] = system: Chlamydia trachomatis; test: Antibacterial activity against Chlamydia trachomatis serovar E at 60.0 -3.75 uM after 120 mins by MCC assay in presence of human serum albumin relative to control; assay type: functional, organism-based; procedure, shortened: as §3
[20] = system: Chlamydia trachomatis; test: Antibacterial activity against Chlamydia trachomatis serovar E at 60.0 - 3.75 uM after 5 mins by MCC assay in presence of simulated seminal fluid relative to control; assay type: functional, organism-based; procedure, shortened: as §3
[21] = system: Chlamydia trachomatis; test: Antibacterial activity against Chlamydia trachomatis serovar D at 15 uM at pH 7 after 120 mins by MCC assay in presence of sucrose-phosphate-glutamate buffer relative to contro; assay type: functional, organism-based; procedure, shortened: as §5
[22] = system: Chlamydia trachomatis; test: Antibacterial activity against Chlamydia trachomatis serovar L2 at => 3.13 uM after 120 mins relative to control; assay type: functional
[23] = system: Chlamydia trachomatis; test: Antibacterial activity against Chlamydia trachomatis serovar D at 3.75 uM at pH 7 after 120 mins by MCC assay in presence of sucrose-phosphate-glutamate buffer relative to contro; assay type: functional, organism-based; procedure, shortened: as §5
[24] = system: Chlamydia trachomatis; test: Antibacterial activity against Chlamydia trachomatis serovar L2 at 60.0 - 3.75 uM after 120 mins by MCC assay in presence of simulated vaginal fluid relative to control; assay type: functional, organism-based; procedure, shortened: as §3
[25] = system: Chlamydia trachomatis; test: Antibacterial activity against Chlamydia trachomatis serovar D at 60.0 - 3.75 uM after 5 mins by MCC assay in presence of simulated seminal fluid relative to control; assay type: functional, organism-based; procedure, shortened: as §3
[26] = system: Chlamydia trachomatis; test: Antibacterial activity against Chlamydia trachomatis serovar D at 15 uM at pH 7 after 120 mins by MCC assay in presence of sucrose- phosphate-glutamate buffer; assay type: functional, organism-based; procedure, shortened: as §5
[27] = system: Chlamydia trachomatis; test: Antibacterial activity against Chlamydia trachomatis serovar L2 at 60.0 - 3.75 uM after 120 mins by MCC assay in presence of human serum albumin relative to control; assay type: functional, organism-based; procedure, shortened: as §3
[28] = system: Chlamydia trachomatis; test: Antibacterial activity against Chlamydia trachomatis serovar L2 at 60.0 - 3.75 uM after 5 mins by MCC assay in presence of human serum albumin relative to control; assay type: functional, organism-based; procedure, shortened: as §4
[29] = system: Chlamydia trachomatis; test: Antibacterial activity against Chlamydia trachomatis serovar E at 60.0 - 3.75 uM after 120 mins by MCC assay in presence of simulated vaginal fluid relative to control; assay type: functional, organism-based; procedure, shortened: as §3
[30] = system: Chlamydia trachomatis; test: Antibacterial activity against Chlamydia trachomatis serovar L2 at 50 uM after 5 mins relative to control; assay type: functional; settings: serovar L2, 5 min; procedure, shortened: as §2
[31] = system: Chlamydia trachomatis; test: Antibacterial activity against Chlamydia trachomatis serovar L2 at 15 uM at pH 7 after 120 mins by MCC assay in presence of sucrose-phosphate-glutamate buffer relative to control; assay type: functional, organism-based; procedure, shortened: as §5
[32] = system: Chlamydia trachomatis; test: Antibacterial activity against Chlamydia trachomatis serovar D at 3.75 uM at pH 4 after 120 mins by MCC assay in presence of sucrose- phosphate-glutamate buffer; assay type: functional, organism-based; procedure, shortened: as §5

Question: For H-RRWVRRVRRWVRRVVRVVRRWVRR-OH, which Activity [1] is on record?
Answer: Non-toxic

Question: And the inhibition at 50 µM [2]?
Answer: 99.9%

Question: And the Activity [3]?
Answer: inactive

Question: And the Activity [4]?
Answer: inactive

Question: And the Activity [5]?
Answer: inactive

Question: And the Activity [6]?
Answer: inactive

Question: And the Activity [7]?
Answer: inactive

Question: What about the Activity [8] of the same substance?
Answer: inactive

Question: What about the Activity [9] of the same substance?
Answer: inactive

Question: And the Activity [10]?
Answer: >56%

Question: What about the Activity [11] of the same substance?
Answer: inactive

Question: What about the Activity [12] of the same substance?
Answer: inactive

Question: And the Activity [13]?
Answer: inactive

Question: What about the Activity [14] of the same substance?
Answer: inactive

Question: And the Activity [15]?
Answer: inactive

Question: What about the Activity [16] of the same substance?
Answer: inactive

Question: What about the Activity [17] of the same substance?
Answer: inactive

Question: And the Activity [18]?
Answer: Non-toxic

Question: And the Activity [19]?
Answer: inactive

Question: And the Activity [20]?
Answer: inactive

Question: What about the Activity [21] of the same substance?
Answer: inactive

Question: What about the Activity [22] of the same substance?
Answer: >97%

Question: What about the Activity [23] of the same substance?
Answer: inactive

Question: And the Activity [24]?
Answer: inactive

Question: What about the Activity [25] of the same substance?
Answer: inactive

Question: And the Activity [26]?
Answer: inactive

Question: What about the Activity [27] of the same substance?
Answer: inactive

Question: And the Activity [28]?
Answer: inactive

Question: What about the Activity [29] of the same substance?
Answer: inactive

Question: And the inhibition at 50 µM [30]?
Answer: 89.3%

Question: And the Activity [31]?
Answer: inactive

Question: What about the Activity [32] of the same substance?
Answer: inactive

From ChEMBL document CHEMBL1212805, “Evaluation of WLBU2 peptide and 3-O-octyl-sn-glycerol lipid as active ingredients for a topical microbicide formulation targeting Chlamydia trachomatis” (Antimicrob Agents Chemother, 2010)
